# Sampled rows, rich in hits. Any-hit rate of the full collection: about 2.3%.
# Rpn11 block: Rpn11 (PSMD14) deubiquitinase inhibitors, primary screen, biochemical, fluorescence polarization, uHTS; 26S proteasome non-ATPase regulatory subunit 14 (Homo sapiens), O00487; human 26S proteasome, Ub4-pepOG fluorescence polarization; 20S core pre-blocked with epoxomicin; inhibition, % at 20 µM; actives 0.59% (n = 360,000);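 active = inhibition at 20 µM, scaled to each plate's controls, above about 33%, limit read from the data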
# CSN inh: inhibitors of CSN-mediated cullin deneddylation, primary screen, biochemical, fluorescence polarization, uHTS. COP9 signalosome complex subunit 5 (Homo sapiens), Q92905. Purified CSN, SCF-Nedd8-OG deneddylation. inhibition, % at 12.5 µM. actives 0.38% (n = 360,000);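 active = pattern-corrected inhibition above about 35%, with an unprinted fluorescence ratio check between 0.5 and 1.5, limit read from the data, passing the limit was not always enough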;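 also: 0% = enzyme with substrate and 100% = substrate without enzyme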
# Target sequence (Q92905 whole entry, looked up, one chain of several): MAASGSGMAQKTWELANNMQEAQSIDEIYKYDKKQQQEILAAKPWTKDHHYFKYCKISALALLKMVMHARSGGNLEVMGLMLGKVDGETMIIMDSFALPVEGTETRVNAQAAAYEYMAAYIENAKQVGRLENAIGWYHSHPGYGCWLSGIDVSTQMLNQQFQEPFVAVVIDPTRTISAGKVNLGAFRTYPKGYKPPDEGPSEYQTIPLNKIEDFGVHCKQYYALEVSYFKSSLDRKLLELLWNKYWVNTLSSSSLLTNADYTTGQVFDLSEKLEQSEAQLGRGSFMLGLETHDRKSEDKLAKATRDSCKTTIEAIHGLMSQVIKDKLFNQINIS
#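 test system = HEK293T-derived human Csn5 enzyme | amount = 0.24 nM Csn5 enzyme, final concentration | medium = Tris/NaCl/DTT buffer, pH 7.5 | schedule = 90 min reaction at room temperature | signal = FP | evaluation = inhibition of Csn5 cleavage, % | compound dosing = single dose of 12.5 µM compound with 0.25% DMSO | probe or stimulus = 10 nM SCFSkp2-Nedd8OG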
# DNMT1 inh: human DNMT1 methyltransferase inhibitors, primary screen, biochemical, molecular beacon, fluorescence, HinP1I cleavage, uHTS; AID 588458, 2011; actives 0.83% (n = 360,000); inhibition (reported as % activation of signal), % at 10 µM; in the data active = inhibition above about 50%
# SUMO1 PPI mod: modulators of SUMO1 protein-protein interactions, primary screen, biochemical, uHTS; Small ubiquitin-related modifier 1 (Homo sapiens), P63165; actives 0.33% (n = 360,000); SUMO1 binding to a labelled peptide, TR-FRET, 1 h; AID 602429, 2012; inhibition, % at 20 µM; in the data active = inhibition above about 37%
# Target sequence (P63165 whole entry, looked up): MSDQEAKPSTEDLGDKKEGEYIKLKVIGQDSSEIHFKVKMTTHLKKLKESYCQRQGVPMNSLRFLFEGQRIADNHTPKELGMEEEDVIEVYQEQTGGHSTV
# SKN-1 inh: suppressors of acrylamide-induced Pgst-4::GFP reporter in worms, primary screen, SKN-1 inhibitor project, whole organism, uHTS, GFP/RFP fluorescence ratio, strain VP596 | inhibition, % at 21.8 µM | C. elegans VP596 Pgst-4::GFP/RFP ratio, 24 h | actives 0.49% (n = 360,000);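 active = interference check ratio from 0.5 to 1.5 plus GFP to RFP signal ratio inhibition reaching or exceeding a fixed threshold, cut at about 30% in these data, passing the limit was not always enough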
# MT1-MMP act inh: blockers of MT1-MMP proenzyme processing, primary screen, HT1080 RFP-PRO-GFP cells, GFP/RFP fluorescence; Matrix metalloproteinase-14 (Homo sapiens), P50281; GFP/RFP ratio fluorescence, overnight; percent of plate control window, DMSO zero; GFP/RFP ratio change, % at 20 µM; actives 0.061% (n = 360,000); AID 651647, 2012;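 active = GFP/RFP ratio change of at least 30% with cell ATP level not reduced by more than half and red fluorescence within 50% of control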
#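 Assay system: RFP-PRO-GFP reporter HT1080 cells; read-out basis: GFP/RFP fluorescence ratio; benchmarks: DMSO wells and RFP-L50D-GFP cells; doses: 20 µM single dose, 1% DMSO; schedule: overnight cell settling, then overnight compound exposure, 37 °C, 5% CO2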
# DNMT1 interf DR: spectral interference with molecular beacon fluorescence, dose response, artefact control for DNMT1 inhibitor project, biochemical, fluorescent molecular beacon; spectral interference counter-screen; AID 602382, 2012; 200 tested, under 10 active; shares compounds with DNMT1 inh; IC50, µM; call rule not given here
# DNMT1 inh conf: DNMT1 methyltransferase inhibitor retest, confirmation, biochemical, molecular beacon, fluorescence, single concentration; AID 602385, 2012; DNMT1 molecular beacon HinP1I cleavage; inhibition, % at 10 µM; actives 8% (n = 2,300); shares compounds with DNMT1 inh;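 active = average inhibition of at least 30% in the single-concentration confirmation test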
# DNMT1 interf: counter-screen for DNMT1 inhibitors: spectral interference | shares compounds with DNMT1 inh | activation (fluorescence interference), % at 10 µM | DNMT1 molecular beacon spectral interference counterscreen, fluorescence 485/520 | AID 602387 | actives 1% (n = 2,300);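 active = activation of at least 30% at 10 µM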;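 also: DNMT1 catalytic domain with a HinP1I cleavage step and a FAM/dabcyl DNA beacon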
# Numbers without * were called inactive; · = not tested or not shown.
SMILES,Rpn11 block,CSN inh,DNMT1 inh,SUMO1 PPI mod,SKN-1 inh,MT1-MMP act inh,DNMT1 inh conf,DNMT1 interf,others
C=CC[C@@H](CC(=O)N[C@H](CO)Cc1ccccc1)C(=O)NC[C@@H](OC(=O)[C@@H](CC=C)Cc1ccc(F)cc1)c1ccccc1,-0.8,1.3,76.6*,3.3,-9.7,-2.1,0.4,4.8,
COc1ccc(C(CC(=O)N2CCOCC2)c2c(OC)cc(OC)c3c(-c4ccccc4)cc(=O)oc23)cc1 (stereo unspecified),5.4,23.3,74.4*,-4.1,5.9,0.8,2.9,-1.8,
O=C(Nc1ccc(F)c(Cl)c1)c1cc(C2CCCN(C(=O)CCc3ccccc3)C2)on1 (stereo unspecified),5.5,4.5,-4.7,-0.9,13.4,2.1,·,·,
O=C(O)C1=CCC=CC1C(=O)O (stereo unspecified),-14.6,18.5,98.7*,69.3*,8.8,-2.8,17.0,3.7,
Fc1ccc(-c2nc3ccc(Br)cn3c2Cc2ccsc2)cc1,-2.7,-5.8,-34.1,8.4,25.4,1.3,·,·,
CCC(CCCO)CCC[C@H](C)CCC1OCCO1 (stereo partly specified),-4.6,-5.1,58.8*,-3.8,4.2,6.7,1.1,5.2,
Cc1ccc(/C=C2/C(=O)c3ccc(C(=O)O)cc3C2=O)o1,-9.1,15.1,74.4*,4.7,23.2,6.6,3.0,-2.6,
O=C(Nc1cccc(-c2nc3ccccc3o2)c1)c1ccc(N2C(=O)C3C4C=CC(C4)C3C2=O)cc1 (stereo unspecified),0.4,-3.6,-5.1,2.1,-3.8,1.2,·,·,
Cc1ccc(NC(=O)CN2C(=O)N/C(=C/c3cc(C)n(-c4ccc(C(=O)O)cc4)c3C)C2=O)cc1,1.0,6.6,66.6*,-3.2,-14.8,-4.1,28.9,4.7,
O[C@@H]1CN(Cc2cccs2)[C@@H](c2ccc(Cl)cc2)C[C@H]1n1cc(-c2ccc(F)cc2)nn1,1.4,-0.4,8.6,-3.7,2.7,2.6,·,·,
Cc1cc(C)c2c(N)c3ccccc3nc2n1,10.9,4.6,67.0*,-25.4,-4.4,9.7,25.7,4.5,
CS(=O)(=O)Nc1cccc(NC(=O)C2Cc3c(-c4ccccc4)ccnc3O2)c1 (stereo unspecified),-6.1,-5.9,1.5,1.8,-2.5,-9.0,·,·,
CCOc1ccc(-c2nn(-c3ccccc3)cc2/C=C2\SC(=S)N(Cc3ccco3)C2=O)cc1,1.8,1.6,13.8,0.9,-1.2,1.8,·,·,
CCOc1cc(/C=C2\C(=O)NN(c3ccccc3)C2=O)cc([N+](=O)[O-])c1O,-1.3,5.6,67.7*,-4.0,-0.1,5.5,11.0,1.3,
C=CCC[C@@H](Cc1ccc(F)cc1)C(=O)OC[C@H](Cc1c[nH]c2ccccc12)NC(=O)[C@@H](CC=C)CC(=O)N[C@H](CO)Cc1ccccc1,0.3,-0.3,5.9,-1.4,-6.6,0.1,·,·,
COc1ccc(-c2noc(CCC(=O)N3CCC(c4cc(C)ccc4C)CC3)n2)cc1,4.0,0.2,49.9,0.8,-6.3,0.8,0.0,0.4,
O=C(CSc1nccc(=O)[nH]1)N1N=C2/C(=C/c3ccco3)CCCC2C1c1ccco1 (stereo unspecified),-2.7,27.9,76.1*,11.8,7.5,-8.1,9.8,3.2,
CCCCCNC(=O)C1C(=O)Nc2ccccc2C(=O)N1c1c(C)cccc1C (stereo unspecified),·,0.7,·,4.8,-11.6,-2.8,·,·,
COc1ccc(NS(=O)(=O)c2ccc(O)c(NC(=O)c3cc4c(C)nn(-c5ccc(F)cc5)c4s3)c2)cc1,-5.3,12.5,96.7*,11.8,9.2,-15.7,68.9*,-4.1,DNMT1 interf DR=>99
Cc1ccccc1OCC(=O)NCCCNC(=O)c1ccncc1,-2.0,-1.9,77.5*,-1.6,-11.5,2.0,1.5,3.8,
COc1ccc2c3c(cccc13)C(=O)CC2,-262.3,-73.5,127.5*,-48.2,49.7,-10.3,22.8,36.9*,
O=C(O)c1cccc(-c2noc(-c3cccc(Cl)c3)n2)c1,7.0,0.7,83.1*,14.3,-2.9,-1.7,0.1,2.0,
Cc1ccc(N=Nc2ccc(O)c(/C=N\NC(=O)c3ccc(N)cc3)c2)cc1C,-6.6,-5.6,81.2*,1.6,6.0,6.3,1.3,0.9,
COc1ccc(NC(=O)CN(C)C(=O)c2cc(-c3ccco3)nc3ccccc23)cc1,6.8,45.9,98.7*,10.2,5.0,7.2,23.3,-3.4,DNMT1 interf DR=>99
Cc1cccc2sc(NC(=O)C3CCN(S(=O)(=O)c4cc([N+](=O)[O-])ccc4Cl)CC3)nc12,-1.9,8.2,56.9*,4.3,1.5,-6.7,0.7,-0.8,
SMILES,Rpn11 block,CSN inh,DNMT1 inh,SUMO1 PPI mod,SKN-1 inh,MT1-MMP act inh,DNMT1 inh conf,DNMT1 interf,others
O=C1CN(c2ccccc2Cl)C(=O)CN1c1ccccc1Cl,-4.6,-1.0,2.5,2.5,-12.8,0.8,·,·,
COc1ccccc1-c1csc(C(O)c2ccc(F)c(F)c2)n1 (stereo unspecified),2.7,-2.9,16.9,1.5,12.0,-1.8,·,·,
CCN(CC)c1ccc(C=C2SC(=S)NC2=O)cc1,·,-73.9,3.3,-120.7,69.1,-22.8,·,·,
CCN(C(=O)COC(=O)c1nccnc1N)c1cccc2ccccc12,0.9,4.6,61.1*,-16.9,8.3,-0.6,3.1,2.8,
COc1ccc(NC(=O)CCCC(=O)OCC(F)(F)C(F)F)cc1,-3.6,-0.1,74.9*,-0.4,-12.2,0.1,4.2,0.8,
CCc1nn2c(=O)cc(COc3ccc(NC(=O)c4ccco4)cc3)nc2s1,7.4,2.7,1.1,4.4,15.2,-1.4,·,·,
COc1ccc(C(CC(=O)N2CCCCC2)c2c(OC)cc(OC)c3c(-c4ccccc4)cc(=O)oc23)cc1 (stereo unspecified),10.7,25.9,102.2*,3.8,-13.6,-18.3,2.6,-2.2,
O=C(COC(=O)CCN1C(=O)/C(=C\C=C\c2ccccc2)SC1=S)Nc1cc(F)ccc1F,·,8.2,75.3*,-5.0,-0.5,-9.2,11.8,3.9,

# Bioassay records (PubChem)
